Reference: ChEMBL document CHEMBL3769384, “Discovery of Tetrahydropyrazolopyridine as Sphingosine 1-Phosphate Receptor 3 (S1P3)-Sparing S1P1 Agonists Active at Low Oral Doses” (J Med Chem, 2016)

Assays:
[1] = Passive permeability from apical to basolateral side in MDCK2-MDR1 cells after 90 mins by LC-MS/MS analysis; type: ADME, cell-based, Canis lupus familiaris, MDCK-II; conditions: dog, MDCK-MDR1; read-out: permeability
In short: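 MDCKII-MDR1 monolayers used 3-4 days after seeding on inserts. Apical FaSSIF at pH 5.5 or 7.4; basolateral DMEM pH 7.4 with 1% HSA. Both sides contained 2 µM GF120918 and were preincubated 30 min. A→B transport measured in triplicate after 90 min at 37°C with shaking.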

Hepatocyte = experiment: Intrinsic clearance in CD1 mouse hepatocytes at 0.5 uM after 2 hrs by LC-MS/MS analysis; type: ADME, cell-based
In short: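 Compound at 0.5 µM incubated with pooled cryopreserved hepatocytes (0.7 million cells/mL) in Williams Medium E at 37°C under CO2/O2. Supernatants analysed by LC-MS/MS. CLi was derived from a first-order rate constant, scaled with 1.2x10^8 cells/g liver (human, rat, mouse) or 2.4x10^8 cells/g liver (dog).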

[2] = target: T1, Sphingosine 1-phosphate receptor 1 (Homo sapiens, UniProt P21453); experiment: Agonist activity at human S1P1 receptor expressed in CHO-K1 EDG1 cells by beta-arrestin recruitment assay; type: cell-based
T1 sequence (P21453 whole entry, the tested form may be a part): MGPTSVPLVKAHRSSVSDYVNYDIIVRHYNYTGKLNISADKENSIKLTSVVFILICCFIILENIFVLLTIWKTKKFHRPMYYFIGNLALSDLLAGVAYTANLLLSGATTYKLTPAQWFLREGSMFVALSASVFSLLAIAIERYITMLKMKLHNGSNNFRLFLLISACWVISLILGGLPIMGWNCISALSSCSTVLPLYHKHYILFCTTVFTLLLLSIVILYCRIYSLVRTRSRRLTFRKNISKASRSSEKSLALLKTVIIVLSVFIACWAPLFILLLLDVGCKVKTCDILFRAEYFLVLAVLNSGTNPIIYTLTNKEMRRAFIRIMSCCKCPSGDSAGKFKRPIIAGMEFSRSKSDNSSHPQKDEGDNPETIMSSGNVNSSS
In short: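 CHO-K1 cells stably expressing beta-arrestin 2 and S1P1 fused to complementing beta-galactosidase fragments; grown to 80% confluency, harvested enzyme-free, resuspended in HEPES/BSA assay buffer pH 7.4. Cells at 1x10^4/well added to compound in DMSO, 90 min at 37°C/5% CO2, then 15 min at room temperature; chemiluminescent detection mix 60 min at room temperature, luminescence read.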

[3] = target: T2, Sphingosine 1-phosphate receptor 4 (Homo sapiens, UniProt O95977); experiment: Agonist activity at human S1P4 receptor expressed in CHO-K1 cells by aequorin calcium accumulation assay; type: functional, cell-based
T2 sequence (O95977 whole entry): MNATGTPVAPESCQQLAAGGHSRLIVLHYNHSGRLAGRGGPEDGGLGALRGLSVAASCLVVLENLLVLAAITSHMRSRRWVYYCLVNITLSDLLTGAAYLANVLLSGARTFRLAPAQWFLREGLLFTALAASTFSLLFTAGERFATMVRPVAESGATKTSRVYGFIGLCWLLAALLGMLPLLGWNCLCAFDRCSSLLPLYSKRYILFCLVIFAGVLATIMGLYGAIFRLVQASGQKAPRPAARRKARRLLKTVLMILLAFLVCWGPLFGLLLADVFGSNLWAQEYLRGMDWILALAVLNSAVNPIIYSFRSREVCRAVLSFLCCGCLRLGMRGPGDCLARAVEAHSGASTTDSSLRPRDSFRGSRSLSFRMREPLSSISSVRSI
In short: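 CHO-K1 aequorin lines revived in DMEM F12 with 10% charcoal-stripped FBS, recovered 30 min at 37°C, then loaded 18-24 h at room temperature in the dark with 5 µM coelenterazine at 2.5x10^6 cells/mL. Cells were added at 1x10^5/well to compound, and flash luminescence was recorded immediately.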

[4] = target: T1, Sphingosine 1-phosphate receptor 1; experiment: Agonist activity at human S1P1 receptor expressed in RH7777 cells by [35S]GTP-gammaS accumulation assay; type: cell-based
In short: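 RH7777 S1P1 membranes (1.5 µg/well) precoupled 30 min on ice to WGA SPA beads in 20 mM HEPES, 10 mM MgCl2, 100 mM NaCl, pH 7.4, with 10 µM GDP and 90 µg/mL saponin (final). 0.5 nM [35S]GTPγS final added to compound; plates read immediately by scintillation proximity.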

[5] = Fraction unbound in beagle dog blood after 4 hrs by LC-MS/MS analysis; type: ADME, tissue-based, Canis lupus familiaris
In short: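 Fresh blood (CD rat, CD1 mouse, Beagle dog, single human donor) spiked at 1000 ng/mL and dialysed against PBS by rapid equilibrium dialysis for 4 h at 37°C. Matrix-matched LC-MS/MS; unbound fraction taken from the buffer/blood peak area ratio.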

Cytochrome P450 3A4 = Cytochrome P450 3A4 (Homo sapiens, UniProt P08684); experiment: Inhibition of human CYP3A4 by VR metabolism assay; type: ADME
Sequence of Cytochrome P450 3A4 (P08684 whole entry): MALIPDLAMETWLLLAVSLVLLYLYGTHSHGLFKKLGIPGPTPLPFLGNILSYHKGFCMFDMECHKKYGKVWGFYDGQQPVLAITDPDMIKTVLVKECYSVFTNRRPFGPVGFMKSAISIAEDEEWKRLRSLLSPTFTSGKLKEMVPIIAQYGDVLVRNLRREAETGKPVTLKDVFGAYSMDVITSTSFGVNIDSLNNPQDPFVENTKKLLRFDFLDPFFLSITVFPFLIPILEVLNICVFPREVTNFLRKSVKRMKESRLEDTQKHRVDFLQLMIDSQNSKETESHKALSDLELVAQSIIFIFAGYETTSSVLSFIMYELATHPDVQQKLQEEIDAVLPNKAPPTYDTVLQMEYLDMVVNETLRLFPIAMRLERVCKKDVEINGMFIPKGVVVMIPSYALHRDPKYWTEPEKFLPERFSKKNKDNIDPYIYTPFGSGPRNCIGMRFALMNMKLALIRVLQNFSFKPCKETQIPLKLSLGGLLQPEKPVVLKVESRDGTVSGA

With `Cc1c2c(nn1-c1nnc(-c3ccc(OC(C)C)c(Cl)c3)s1)CCN(CCC(=O)O)C2` the Papp A→B at 1.5 h [1] was 14.7 ×10⁻⁶ cm/s, the CLH (Hepatocyte) was under 0.85 mL/min/g and the EC50 [2] was 1.58 nM. For the same compound, the EC50 [3] was over 39800 nM, the EC50 [4] was 6.31 nM and the fraction unbound at 4 h [5] was 0.011. The IC50 (Cytochrome P450 3A4) was over 50000 nM.
